Results as given in ChEMBL document CHEMBL3286116, “Synthesis, biological evaluation and structure-activity correlation study of a series of imidazol-based compounds as Candida albicans inhibitors” (Eur J Med Chem, 2014).
Values after ≈ are worked out from the molar mass of the structure shown.

Legend:
Format in all cases: functional
[1] = tested on: Candida albicans; test: Antifungal activity against Candida albicans PMC 1011 after 48 hrs by CLSI broth microdilution method; settings: PMC 1011, 48 h
Method in brief: (§1)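 Yeast CLSI broth microdilution (M27-A3). Compounds dissolved in DMSO at 100× the top test concentration, then diluted as serial two-fold dilutions in RPMI 1640 to final 0.125–64. Inoculum was 1.0–1.5 × 10^3 cells mL−1, incubated at 35 °C and read for growth at 48 h. MIC is the lowest concentration giving ≥50% growth inhibition versus growth control. Reported as the median of five replicates and as the geometric mean.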

[2] = tested on: Nannizzia gypsea; test: Antifungal activity against Microsporum gypseum DSM 3824 after 72 hrs by CLSI broth microdilution method; settings: DSM 3824, 72 h
Method in brief: (§2)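 Dermatophytes tested by CLSI broth microdilution for filamentous fungi (M38-A2). Serial two-fold dilutions of DMSO-dissolved compound in RPMI 1640, final 0.125–64. Inoculum was 0.4–5 × 10^4 CFU mL−1, incubated at 35 °C and read at 72 h. MIC80 is the lowest concentration giving ≥80% growth inhibition versus growth control. Median of five replicates, plus geometric mean.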

[3] = tested on: Cryptococcus neoformans; test: Antifungal activity against Cryptococcus neoformans PMC 2103 after 72 hrs by CLSI broth microdilution method; settings: PMC 2103, 72 h
Method in brief: (§3)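 Cryptococcus neoformans tested by CLSI broth microdilution in RPMI 1640, with serial two-fold dilutions from DMSO stocks at 100× the top concentration, final 0.125–64. Inoculum was 1.0–1.5 × 10^3 cells mL−1 at 35 °C, with growth read at 72 h. MIC is the lowest concentration with ≥50% growth inhibition versus control. Median of five replicates, plus geometric mean.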

[4] = tested on: Nannizzia gypsea; test: Antifungal activity against Microsporum gypseum PMC 7303 after 72 hrs by CLSI broth microdilution method; settings: PMC 7303, 72 h; method in brief: as §2
[5] = tested on: Pichia kudriavzevii; test: Antifungal activity against Candida krusei DSM 6128 after 48 hrs by CLSI broth microdilution method; settings: DSM 6128, 48 h; method in brief: as §1
[6] = tested on: Candida tropicalis; test: Antifungal activity against Candida tropicalis DSM 11953 after 48 hrs by CLSI broth microdilution method; settings: DSM 11953, 48 h; method in brief: as §1
[7] = tested on: Trichophyton mentagrophytes; test: Antifungal activity against Trichophyton mentagrophytes PMC 6552 after 72 hrs by CLSI broth microdilution method; settings: PMC 6552, 72 h; method in brief: as §2
[8] = tested on: Cryptococcus neoformans; test: Antifungal activity against Cryptococcus neoformans PMC 2123 after 72 hrs by CLSI broth microdilution method; settings: PMC 2123, 72 h; method in brief: as §3
[9] = tested on: Nakaseomyces glabratus; test: Antifungal activity against Candida glabrata PMC 0805 after 48 hrs by CLSI broth microdilution method; settings: PMC 0805, 48 h; method in brief: as §1
[10] = tested on: Candida parapsilosis; test: Antifungal activity against Candida parapsilosis ATCC 22019 after 48 hrs by CLSI broth microdilution method; settings: Lodderomyces parapsilosis, ATCC 22019, 48 h; method in brief: as §1
[11] = tested on: Candida albicans; test: Antifungal activity against Candida albicans ATCC 20891 after 48 hrs by CLSI broth microdilution method; settings: ATCC 20891, 48 h; method in brief: as §1
[12] = tested on: Trichophyton mentagrophytes; test: Antifungal activity against Trichophyton mentagrophytes PMC 6503 after 72 hrs by CLSI broth microdilution method; settings: PMC 6503, 72 h; method in brief: as §2
[13] = tested on: Candida albicans; test: Antifungal activity against Candida albicans ATCC 90028 after 48 hrs by CLSI broth microdilution method; settings: ATCC 90028, 48 h; method in brief: as §1
[14] = tested on: Candida albicans; test: Antifungal activity against Candida albicans ATCC 10231 after 48 hrs by CLSI broth microdilution method; settings: ATCC 10231, 48 h; method in brief: as §1
[15] = tested on: Candida albicans; test: Antifungal activity against Candida albicans ATCC 10261 after 48 hrs by CLSI broth microdilution method; settings: ATCC 10261, 48 h; method in brief: as §1
[16] = tested on: Pichia kudriavzevii; test: Antifungal activity against Candida krusei PMC 0613 after 48 hrs by CLSI broth microdilution method; settings: PMC 0613, 48 h; method in brief: as §1
[17] = tested on: Trichophyton mentagrophytes; test: Antifungal activity against Trichophyton mentagrophytes PMC 6509 after 72 hrs by CLSI broth microdilution method; settings: PMC 6509, 72 h; method in brief: as §2
[18] = tested on: Cryptococcus neoformans; test: Antifungal activity against Cryptococcus neoformans DSM 11959 after 72 hrs by CLSI broth microdilution method; settings: DSM 11959, 72 h; method in brief: as §3
[19] = tested on: Cryptococcus neoformans; test: Antifungal activity against Cryptococcus neoformans PMC 2136 after 72 hrs by CLSI broth microdilution method; settings: PMC 2136, 72 h; method in brief: as §3
[20] = tested on: Candida albicans; test: Antifungal activity against Candida albicans ATCC 24433 after 48 hrs by CLSI broth microdilution method; settings: ATCC 24433, 48 h; method in brief: as §1
[21] = tested on: Nakaseomyces glabratus; test: Antifungal activity against Candida glabrata PMC 0807 after 48 hrs by CLSI broth microdilution method; settings: PMC 0807, 48 h; method in brief: as §1
[22] = tested on: Trichophyton mentagrophytes; test: Antifungal activity against Trichophyton mentagrophytes PMC 6531 after 72 hrs by CLSI broth microdilution method; settings: PMC 6531, 72 h; method in brief: as §2
[23] = tested on: Trichophyton mentagrophytes; test: Antifungal activity against Trichophyton mentagrophytes PMC 6515 after 72 hrs by CLSI broth microdilution method; settings: PMC 6515, 72 h; method in brief: as §2
[24] = tested on: Candida parapsilosis; test: Antifungal activity against Candida parapsilosis DSM 11224 after 48 hrs by CLSI broth microdilution method; settings: Lodderomyces parapsilosis, DSM 11224, 48 h; method in brief: as §1
[25] = tested on: Cryptococcus neoformans; test: Antifungal activity against Cryptococcus neoformans PMC 2115 after 72 hrs by CLSI broth microdilution method; settings: PMC 2115, 72 h; method in brief: as §3
[26] = tested on: Candida tropicalis; test: Antifungal activity against Candida tropicalis PMC 0910 after 48 hrs by CLSI broth microdilution method; settings: PMC 0910, 48 h; method in brief: as §1
[27] = tested on: Trichophyton mentagrophytes; test: Antifungal activity against Trichophyton mentagrophytes DSM 4870 after 72 hrs by CLSI broth microdilution method; settings: DSM 4870, 72 h; method in brief: as §2
[28] = tested on: Candida albicans; test: Antifungal activity against Candida albicans ATCC 76615 after 48 hrs by CLSI broth microdilution method; settings: ATCC 76615, 48 h; method in brief: as §1
[29] = tested on: Cryptococcus neoformans; test: Antifungal activity against Cryptococcus neoformans PMC 2102 after 72 hrs by CLSI broth microdilution method; settings: PMC 2102, 72 h; method in brief: as §3
[30] = tested on: Cryptococcus neoformans; test: Antifungal activity against Cryptococcus neoformans PMC 2111 after 72 hrs by CLSI broth microdilution method; settings: PMC 2111, 72 h; method in brief: as §3
[31] = tested on: Candida albicans; test: Antifungal activity against Candida albicans ATCC 3153 after 48 hrs by CLSI broth microdilution method; settings: ATCC 3153, 48 h; method in brief: as §1
[32] = tested on: Nannizzia gypsea; test: Antifungal activity against Microsporum gypseum PMC 7331 after 72 hrs by CLSI broth microdilution method; settings: PMC 7331, 72 h; method in brief: as §2
[33] = tested on: Cryptococcus neoformans; test: Antifungal activity against Cryptococcus neoformans PMC 2107 after 72 hrs by CLSI broth microdilution method; settings: PMC 2107, 72 h; method in brief: as §3

SMILES | MIC50 [1] [µg/mL] | MIC80 [2] [µg/mL] | MIC50 [3] [µg/mL] | MIC80 [4] [µg/mL] | MIC50 [5] [µg/mL] | MIC50 [6] [µg/mL] | MIC80 [7] [µg/mL] | MIC50 [8] [µg/mL] | MIC50 [9] [µg/mL] | MIC50 [10] [µg/mL] | MIC50 [11] [µg/mL] | MIC80 [12] [µg/mL] | MIC50 [13] [µg/mL] | MIC50 [14] [µg/mL] | MIC50 [15] [µg/mL] | MIC50 [16] [µg/mL] | MIC80 [17] [µg/mL] | MIC50 [18] [µg/mL] | MIC50 [19] [µg/mL] | MIC50 [20] [µg/mL] | other results
O=C(OC(Cn1ccnc1)c1ccc(Cl)cc1)N1CCN(C(=O)c2ccco2)CC1 (stereo unspecified) | 128 (≈ 298 µM) | 128 (≈ 298 µM) | 128 (≈ 298 µM) | 128 (≈ 298 µM) | 128 (≈ 298 µM) | 128 (≈ 298 µM) | 128 (≈ 298 µM) | 32 (≈ 74.6 µM) | 128 (≈ 298 µM) | 128 (≈ 298 µM) | 64 (≈ 149 µM) | 128 (≈ 298 µM) | 32 (≈ 74.6 µM) | 64 (≈ 149 µM) | 32 (≈ 74.6 µM) | 128 (≈ 298 µM) | 128 (≈ 298 µM) | 128 (≈ 298 µM) | 128 (≈ 298 µM) | 128 (≈ 298 µM) | MIC50 [21]: 128 µg/mL (≈ 298 µM); MIC80 [22]: 128 µg/mL (≈ 298 µM); MIC80 [23]: 128 µg/mL (≈ 298 µM); MIC50 [24]: 128 µg/mL (≈ 298 µM); MIC50 [25]: 128 µg/mL (≈ 298 µM); MIC50 [26]: 128 µg/mL (≈ 298 µM); MIC80 [27]: 128 µg/mL (≈ 298 µM); MIC50 [28]: 64 µg/mL (≈ 149 µM); MIC50 [29]: 128 µg/mL (≈ 298 µM); MIC50 [30]: 128 µg/mL (≈ 298 µM); MIC50 [31]: 32 µg/mL (≈ 74.6 µM); MIC80 [32]: 128 µg/mL (≈ 298 µM); MIC50 [33]: 32 µg/mL (≈ 74.6 µM)
O=C(Nc1ccc(N2CCN(c3ccc(Cl)cc3)CC2)cc1)O[C@H](Cn1ccnc1)c1ccc(F)cc1 | 32 (≈ 61.5 µM) | 128 (≈ 246 µM) | 1 (≈ 1.92 µM) | 64 (≈ 123 µM) | 2 (≈ 3.85 µM) | 16 (≈ 30.8 µM) | 128 (≈ 246 µM) | 2 (≈ 3.85 µM) | 2 (≈ 3.85 µM) | 4 (≈ 7.69 µM) | 32 (≈ 61.5 µM) | 128 (≈ 246 µM) | 32 (≈ 61.5 µM) | 32 (≈ 61.5 µM) | 64 (≈ 123 µM) | 1 (≈ 1.92 µM) | 128 (≈ 246 µM) | 1 (≈ 1.92 µM) | 2 (≈ 3.85 µM) | 64 (≈ 123 µM) | MIC50 [21]: 4 µg/mL (≈ 7.69 µM); MIC80 [22]: 128 µg/mL (≈ 246 µM); MIC80 [23]: 128 µg/mL (≈ 246 µM); MIC50 [24]: 2 µg/mL (≈ 3.85 µM); MIC50 [25]: 2 µg/mL (≈ 3.85 µM); MIC50 [26]: 32 µg/mL (≈ 61.5 µM); MIC80 [27]: 128 µg/mL (≈ 246 µM); MIC50 [28]: 32 µg/mL (≈ 61.5 µM); MIC50 [29]: 2 µg/mL (≈ 3.85 µM); MIC50 [30]: 1 µg/mL (≈ 1.92 µM); MIC50 [31]: 64 µg/mL (≈ 123 µM); MIC80 [32]: 128 µg/mL (≈ 246 µM); MIC50 [33]: 1 µg/mL (≈ 1.92 µM)
